In brackets after ≈: the same amount, converted by molar mass. Activity calls are given as the source filed them. No cut-off for these calls is given here.
Assays:
[1] = molecular target: cGMP-specific 3',5'-cyclic phosphodiesterase (Homo sapiens, UniProt O76074); assay: Inhibition of human recombinant PDE5A1 using FAM-labelled cGMP as substrate after 60 mins by fluorescence polarization assay
In short: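 Fluorescence polarization assay, room temperature, 60 min, with 100 nM FAM-cGMP and 0.1-0.45 ng PDE5 or 22.5-250 ng PDE6. Binding agent then added for 60 min; read at ex 485/em 528 nm. Duplicates at each concentration. Activity normalized to no-compound and no-enzyme controls; IC50 from sigmoidal dose-response fit.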

[2] = molecular target: Cone cGMP-specific 3',5'-cyclic phosphodiesterase subunit alpha' (Homo sapiens, UniProt P51160); assay: Inhibition of human recombinant PDE6C using FAM-labelled cGMP as substrate after 60 mins by fluorescence polarization assay
[3] = species: Homo sapiens; assay: Selectivity ratio of IC50 for human recombinant PDE6C to IC50 for human recombinant PDE5A1
[4] = Kinetic solubility of compound in phosphate buffer after 18 hrs by turbidimetric method; format: physicochemical; settings: read-out: Kinetic_solubility
In short: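 Compound serially diluted in DMSO at 100x final and diluted 100-fold into phosphate buffered saline. After 18 h at 37°C, turbidity read at 540 nm. Turbid if absorbance exceeded blank mean + 3 SD. Result is the highest concentration showing no turbidity.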

[5] = test system: Mus musculus; assay: Elevation of cGMP levels in hippocampal slices of wild type C57Bl6 mouse at 3 to 10 mg/kg, ip administered for 30 mins followed by foot shock measured at 10 to 180 secs after shock by enzyme immunoassay; format: functional, organism-based
In short: (§1)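 2-3 month old male and female C57Bl6 mice (20-25 g) dosed i.p. at 3 or 10 mg/kg in 2% DMSO & 2% Tween, or vehicle alone. Foot shock given 30 min later. Killed 10 s, 1 min or 3 min after shock. Hippocampi snap frozen. cGMP measured by enzyme immunoassay in duplicate and normalized to BCA protein. n=3 per group.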

[6] = test system: Mus musculus; assay: Elevation of cGMP levels in hippocampal slices of wild type ip dosed C57Bl6 mouse administered for 30 mins followed by foot shock measured at 10 to 60 secs after shock by enzyme immunoassay; format: functional, organism-based; in short: as §1
[7] = test system: Mus musculus; assay: Elevation of cGMP levels in hippocampal slices of wild type C57Bl6 mouse at 3 mg/kg, ip administered for 30 mins followed by foot shock measured at 10 to 60 secs after shock by enzyme immunoassay relative to control; format: functional
In short: (§2)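 Male and female C57Bl6 mice, 2-3 months old, 20-25 g, given i.p. drug or vehicle (2% DMSO & 2% Tween). Foot shock 30 min after dosing; killed by cervical dislocation and decapitation at 10 s, 1 min or 3 min. Hippocampi snap-frozen. cGMP measured by enzyme immunoassay in duplicate and normalised to BCA protein; n=3 per group; compared with vehicle.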

[8] = test system: Mus musculus; assay: Elevation of cGMP levels in hippocampal slices of wild type C57Bl6 mouse at 10 mg/kg, ip administered for 30 mins followed by foot shock measured at 10 to 60 secs after shock by enzyme immunoassay relative to control; format: functional; in short: as §2
[9] = test system: Mus musculus; assay: Elevation of cGMP levels in hippocampal slices of wild type C57Bl6 mouse at 10 mg/kg, ip administered for 30 mins followed by foot shock measured at 180 secs after shock by enzyme immunoassay relative to control; format: functional; in short: as §2
[10] = test system: Hippocampus; assay: Antialzheimer activity in […] transgenic mouse hippocampal slices assessed as long-term residual potentiation at 50 nM administered via bath perfusion for 10 mins prior to tetanus measured at the last 5 mins of 2 hrs recording (reference value: 137.90 +/- 10.83%); format: functional
In short: (§3)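 Acute hippocampal slices from 3–4 month old APP/PS1 transgenic mice or WT littermates. Slices received 50 nM compound or vehicle through bath perfusion for 10 min before tetanus. Residual potentiation was taken as the mean over the last 5 min of a 2 h recording. Experiments were blinded, values are SEM, and groups were compared by 2-way ANOVA for repeated measures.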

[11] = test system: Hippocampus; assay: Effect on long-term residual potentiation in wild type C57Bl6 mouse hippocampal slices at 50 nM administered via bath perfusion for 10 mins prior to tetanus measured at the last 5 mins of 2 hrs recording; format: ADME, tissue-based; settings: 0.05 µM; in short: as §3
[12] = test system: Mus musculus; assay: Antialzheimer activity in 3 to 4 months old APP1/PS1 transgenic mouse model assessed as long-term residual potentiation in hippocampal slices at 3 mg/kg, ip administered daily for 3 weeks measured at age of 6 to 7 months (reference value: 164.11 +/- 10.36%); format: functional
[13] = Plasma concentration in mouse at 25 mg/kg, ip measured at 0.25 hrs post dose by LC/MS analysis; format: ADME, organism-based
In short: (§4)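 Mice given 25 mg/kg i.p., 3 animals per time point, sampled up to 2 h. Plasma taken from heparinized retro-orbital blood; brain homogenized in methanol. Both extracted with methanol plus internal standard and quantified by LC/MS against a standard curve. Half-life from single-phase exponential decay fit.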

[14] = Drug level in mouse brain at 25 mg/kg, ip measured at 0.25 hrs post dose by LC/MS analysis; format: ADME, organism-based; settings: read-out: Drug uptake; in short: as §4
[15] = test system: Mus musculus; assay: Plasma half life in mouse at 25 mg/kg, ip measured at 0.25 hrs post dose by LC/MS analysis; format: ADME, organism-based; settings: in vivo; in short: as §4
[16] = test system: Liver; assay: Half life in mouse liver microsomes at 1 uM measured up to 60 mins by LC-MS/MS analysis; format: ADME, microsome; settings: 1 h
In short: (§5)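 Liver microsomes incubated with test compound at 1 µM final, 37°C, after a 3 min preincubation without cofactor, alongside a testosterone control. Protein precipitated; samples analyzed by LC-MS/MS with electrospray. Peak area ratio to internal standard compared with time 0 to give % remaining. Half-life from single-phase exponential decay fit.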

[17] = test system: Liver; assay: Half life in human liver microsomes at 1 uM measured up to 60 mins by LC-MS/MS analysis; format: ADME, microsome; settings: 1 h; in short: as §5
[18] = test system: Mus musculus; assay: Antialzheimer activity in APP1/PS1 transgenic mouse assessed as rescue contextual memory by measuring freezing at 3 mg/kg, ip administered daily for 3 weeks by contextual fear memory test (reference value: 15%); format: functional
In short: (§6)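 Mice (APP/PS1 or wild-type) dosed 3 mg/kg i.p. daily for 3 weeks from age 3-4 months. Contextual fear learning scored 24 h after training as freezing (no movement except respiration) over 5 min in the training chamber. Mice tested at 3-4 months or at 6-7 months of age. Experiments blind; mean ± SEM.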

[19] = test system: Mus musculus; assay: Antialzheimer activity in APP1/PS1 transgenic mouse assessed as effect on number of errors at 3 mg/kg, ip administered daily for 3 weeks by 2 day radial arm water maze test (reference value: 3); format: functional
[20] = test system: Mus musculus; assay: Antialzheimer activity in 3 to 4 months old APP1/PS1 transgenic mouse assessed as effect on freezing at 3 mg/kg, ip administered daily for 3 weeks measured at age of 6 to 7 months by contextual fear memory test (reference value: 15%); format: functional; in short: as §6
[21] = test system: Mus musculus; assay: Antialzheimer activity in 3 to 4 months old APP1/PS1 transgenic mouse assessed as effect on number of errors at 3 mg/kg, ip administered daily for 3 weeks measured at age of 6 to 7 months by 2 day radial arm water maze test (reference value: 2.5); format: functional
[22] = test system: Mus musculus; assay: Toxicity in wild type C57Bl6 mouse assessed as effect on freezing at 3 mg/kg, ip administered daily for 3 weeks by contextual fear memory test; format: organism-based; settings: in vivo, 504 h; in short: as §6
[23] = test system: Mus musculus; assay: Toxicity in wild type C57Bl6 mouse assessed as effect on number of errors at 3 mg/kg, ip administered daily for 3 weeks by 2 day radial arm water maze test; format: organism-based; settings: in vivo
In short: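 Wild-type mice given 3 mg/kg i.p. daily for 3 weeks from age 3-4 months. Tested in 2-day radial arm water maze, with a hidden platform in one of 6 arms. Errors counted, averaged per mouse over blocks of 3 trials. Blind scoring; SEM.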

Sequence of Cone cGMP-specific 3',5'-cyclic phosphodiesterase subunit alpha' (P51160 whole entry): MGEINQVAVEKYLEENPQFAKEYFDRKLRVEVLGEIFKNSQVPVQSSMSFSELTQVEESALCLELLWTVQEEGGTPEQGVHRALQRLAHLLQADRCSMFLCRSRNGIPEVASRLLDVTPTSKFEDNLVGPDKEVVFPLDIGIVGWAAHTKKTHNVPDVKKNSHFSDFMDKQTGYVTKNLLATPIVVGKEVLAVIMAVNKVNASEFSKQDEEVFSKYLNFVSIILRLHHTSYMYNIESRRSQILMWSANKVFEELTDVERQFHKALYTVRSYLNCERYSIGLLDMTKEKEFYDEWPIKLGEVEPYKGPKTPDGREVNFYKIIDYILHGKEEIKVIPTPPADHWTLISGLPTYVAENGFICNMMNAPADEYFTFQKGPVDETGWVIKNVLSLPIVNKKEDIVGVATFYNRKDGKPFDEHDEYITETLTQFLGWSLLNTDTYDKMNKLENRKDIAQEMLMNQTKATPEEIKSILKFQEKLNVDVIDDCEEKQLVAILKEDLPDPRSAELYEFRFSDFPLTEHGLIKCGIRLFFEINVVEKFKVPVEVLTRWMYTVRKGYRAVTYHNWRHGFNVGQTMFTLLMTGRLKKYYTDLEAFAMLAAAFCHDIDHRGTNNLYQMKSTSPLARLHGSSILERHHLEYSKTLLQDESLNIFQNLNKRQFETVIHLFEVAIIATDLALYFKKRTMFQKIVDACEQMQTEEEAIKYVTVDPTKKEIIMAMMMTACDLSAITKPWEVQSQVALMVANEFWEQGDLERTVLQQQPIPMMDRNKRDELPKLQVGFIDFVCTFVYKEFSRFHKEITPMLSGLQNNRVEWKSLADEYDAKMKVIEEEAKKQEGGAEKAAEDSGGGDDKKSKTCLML

Work on COc1ccc2nc3c(c(NCc4ccc(OC)c(Cl)c4)c2c1)CN(C(C)=O)CC3 yielded an IC50 [1] of 45.2 nM.

In the case of COc1ccc(CNc2c3c(nc4ccc(Br)cc24)CCN(C(C)=O)C3)cc1Cl, the IC50 [1] is reported as 3.1 nM.

Work on CCN1Cc2nc3ccc(C#N)cc3c(NCc3ccc(OC)c(Cl)c3)c2C1=O yielded an IC50 [2] of 6.6 nM, a Ratio IC50 [3] of 100 and a solubility kinetic at 18 h [4] of 3.1 µM (≈ 1.26 µg/mL).

Molecule COc1ccc(CNc2c(CO)cnc3c(C4CC4)cc(C#N)cc23)cc1Cl has a solubility kinetic at 18 h [4] of under 3.9 µM.

Molecule CC(=O)N1CCc2nc3ccc(C#N)cc3c(NCc3ccnc(Cl)c3)c2C1 has an IC50 [1] of 57 nM.

In the case of COc1c(F)cc(CNc2c3c(nc4ccc(C#N)cc24)CCN(C(C)=O)C3)cc1Cl, the IC50 [1] is reported as 0.32 nM.

With CC(=O)N1CCc2nc3ccc(C#N)cc3c(NCc3ccc(F)c(Cl)c3)c2C1 the IC50 [1] was 1.5 nM.

Molecule CC(=O)N1CCc2nc3ccc(C#N)cc3c(NCc3ccc(OC(F)(F)F)c(Cl)c3)c2C1 has an IC50 [1] of 337 nM.

Work on CCN1CCc2nc3ccc(C#N)cc3c(NCc3ccc(OC)c(Cl)c3)c2C1 yielded an IC50 [1] of 0.19 nM.

In the case of COc1ccc(CNc2c3c(nc4ccc(C#N)cc24)CCN(C(C)=O)C3)cc1Cl, the Activity [5] is reported as “Active”, the Activity [6] is reported as “Dose-dependent effect” and the “fold change (FC)” value [7] is reported as 1.5. The “fold change (FC)” value [8] was 1.7, the “fold change (FC)” value [9] was 1.3 and the Activity [10] was 201.76%. For the same molecule, the Activity [11] was “Non-Toxic”, the Activity [12] was 226.22% and the solubility kinetic at 18 h [4] was over 500 µM. For the same molecule, the concentration at 0.25 h [13] was 1570 ng/mL, the concentration at 0.25 h [14] was 492 ng/g and the t1/2 [15] was 64.2 min. The t1/2 [16] was 3.2 min, the t1/2 [17] was 6 min and the Activity [18] was 30%. It also gave an Activity [19] of 1, an Activity [20] of 40% and an Activity [21] of 1. The Activity [22] was 30% and the Activity [23] was “Non-Toxic”.

For COc1ccc(CNc2c3c(nc4ccc(C#N)cc24)CCN(C)C3)cc1Cl, the IC50 [1] was 0.59 nM.

From ChEMBL document CHEMBL4017542, “Identification of a Novel 1,2,3,4-Tetrahydrobenzo[b][1,6]naphthyridine Analogue as a Potent Phosphodiesterase 5 Inhibitor with Improved Aqueous Solubility for the Treatment of Alzheimer's Disease” (J Med Chem, 2017)
